The source of these data is ChEMBL document CHEMBL2176867, “Design, synthesis, and biological evaluation of novel deguelin-based heat shock protein 90 (HSP90) inhibitors targeting proliferation and angiogenesis” (J Med Chem, 2012).

Series [1] in a line: Cytotoxicity against human H1299 cells after 3 days by MTS assay. The class given is functional, cell-based. Particulars: NCI-H1299, 72 h. An outline of the steps: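 H1299 NSCLC cells seeded at 5 × 10³ cells/well, treated next day with graded concentrations (0.1% DMSO as dilution control); proliferation read by MTS after 3 days; at least three replicate wells; IC50 taken as mean of triplicate experiments.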
On the technique in general: Tetrazolium dyes change colour on reduction, which living cells bring about.

The species entered for series [2] is Danio rerio. Nature of the series: Toxicity in transgenic zebrafish embryos assessed as effect on viability at 50 nM to 1.25 uM after 74 hrs. The class given is organism-based. The conditions noted are these: in vivo, 0.05 µM. An outline of the steps: (§1)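 Zebrafish embryos exposed from 24 hpf to 50 nM–1.25 μM in Danieau's solution (pigmentation blocked with 1-phenyl-2-thiourea at 12 hpf); solution washed out at 48 hpf, then scored for viability and gross morphological abnormalities.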

The species entered for series [3] is Danio rerio. The experiment in a line: Antiangiogenic activity in transgenic zebrafish assessed as depletion of subintestinal veins at 50 nM to 1250 nM after 72 hrs. The class given is functional, organism-based. A digest of the protocol: (§2)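 Tg(fli:EGFP)^y1 embryos, treated with 1-phenyl-2-thiourea at 12 hpf to block pigmentation, placed in Danieau's solution ± test agents (50, 250, 1250 nM) at 24 hpf; solution washed out at 48 hpf; subintestinal vessels imaged in 72 hpf larvae against DMSO control.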

The species named for series [4] is Danio rerio. Nature of the series: Toxicity in transgenic zebrafish embryos assessed as effect on growth at 50 nM to 1.25 uM after 74 hrs. The conditions noted are these: in vivo, 0.05 µM. The class given is organism-based. An outline of the steps:
as §1

For series [5], the species on record is Danio rerio. The experiment in a line: Toxicity in transgenic zebrafish embryos assessed as developmental deffect at 50 nM to 1.25 uM after 24 hrs. The class given is organism-based. The conditions noted are these: in vivo, 0.05 µM. An outline of the steps: as §1
The species entered for series [6] is Danio rerio. The experiment in a line: Toxicity in transgenic zebrafish embryos assessed as developmental deffect at 10 uM after 24 hrs. The conditions noted are these: in vivo. The class given is organism-based.
In series [7] the target is Heat shock protein HSP 90-beta (Homo sapiens) (UniProt P08238). Nature of the series: Inhibition of HSP90 binding to HIF1alpha in human H1299 cells at 12.5 uM after 30 mins by immunoprecipitation and immunoblotting analysis in presence of ATP. The class given is cell-based. Particulars: 1.25 uM, in the assay text read “1.25 uM” for “12.5 uM”. A digest of the protocol:
(§3)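 Cell-free format: lysates of H1299 cells pretreated with 100 μM CoCl₂ for 5 h, incubated with compound at 1.25 μM, with or without 20 mM ATP, 30 min at 37 °C. HIF-1α immunoprecipitated (antibody overnight, 4 °C; protein G-agarose 2 h, 4 °C), resolved on 6% SDS-PAGE, blotted for HSP90.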
A general note: A western blot detects proteins with antibodies after separation by electrophoresis.

The target is the same in series [8]. Nature of the series: Inhibition of HSP90 binding to HIF1alpha in human H1299 cells at 12.5 uM after 30 mins by immunoprecipitation and immunoblotting analysis. The class given is cell-based. The conditions noted are these: 1.25 uM, in the assay text read “1.25 uM” for “12.5 uM”. A digest of the protocol: as §3
For series [9] the target is unchanged. Nature of the series: Inhibition of HSP90 in human H1299 cells assessed as reduction of HIF1alpha level treated for 72 hrs followed by incubated for 12 hrs under hypoxia condition by Western blot analysis. The class given is cell-based. An outline of the steps: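 H1299 cells left untreated or exposed to test agents at each concentration for 72 h, then held under hypoxia (1% O₂) for 12 h; lysates immunoblotted with monoclonal anti-HIF-1α antibody.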

Series [10] is filed under the species Danio rerio. Nature of the series: Antiangiogenic activity in transgenic zebrafish embryos.
For series [11], the species on record is Danio rerio. The experiment in a line: Antiangiogenic activity in transgenic zebrafish at 0.05 to 1.25 uM up to 72 hrs. The class given is functional, organism-based. A digest of the protocol:
as §2

Series [12] is filed under the species Danio rerio. The experiment in a line: Toxicity in transgenic zebrafish embryos assessed as effect on viability after 24 hrs. The class given is organism-based. Particulars: in vivo. A digest of the protocol: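 Tg(fli:EGFP)y1 zebrafish embryos, with pigment suppressed by 1-phenyl-2-thiourea from 12 hpf, were placed at 24 hpf in Danieau's solution with or without compound (50 nM to 1.25 μM). The solution was washed out at 48 hpf, and embryos were examined for viability and gross morphological abnormalities, with DMSO as the control.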

The species entered for series [13] is Danio rerio. Nature of the series: Antiangiogenic activity in transgenic zebrafish at 50 nM up to 72 hrs. The class given is functional, organism-based. A digest of the protocol: as §2
The species entered for series [14] is Danio rerio. The experiment in a line: Toxicity in transgenic zebrafish embryos assessed as developmental deffect at 50 nM to 10 uM after 24 hrs. The class given is organism-based. Particulars: in vivo, 0.05 µM. An outline of the steps:
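Tg(fli:EGFP)y1 zebrafish embryos were exposed dose-dependently from 50% epiboly (5.3 hpf) across 50 nM to 10 μM, then scored for developmental defects. Pigmentation was blocked with 1-phenyl-2-thiourea at 12 hpf, and compounds were given in Danieau's solution, with DMSO as the negative control.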

The species named for series [15] is Danio rerio. The experiment in a line: Antiangiogenic activity in transgenic zebrafish assessed as depletion of subintestinal veins after 72 hrs. The class given is functional, organism-based. A digest of the protocol:
as §2

The source made the active and inactive calls. The calls are words filed in the database; no cut-off is given here.

Chain of Heat shock protein HSP 90-beta (Homo sapiens) (P08238 whole entry): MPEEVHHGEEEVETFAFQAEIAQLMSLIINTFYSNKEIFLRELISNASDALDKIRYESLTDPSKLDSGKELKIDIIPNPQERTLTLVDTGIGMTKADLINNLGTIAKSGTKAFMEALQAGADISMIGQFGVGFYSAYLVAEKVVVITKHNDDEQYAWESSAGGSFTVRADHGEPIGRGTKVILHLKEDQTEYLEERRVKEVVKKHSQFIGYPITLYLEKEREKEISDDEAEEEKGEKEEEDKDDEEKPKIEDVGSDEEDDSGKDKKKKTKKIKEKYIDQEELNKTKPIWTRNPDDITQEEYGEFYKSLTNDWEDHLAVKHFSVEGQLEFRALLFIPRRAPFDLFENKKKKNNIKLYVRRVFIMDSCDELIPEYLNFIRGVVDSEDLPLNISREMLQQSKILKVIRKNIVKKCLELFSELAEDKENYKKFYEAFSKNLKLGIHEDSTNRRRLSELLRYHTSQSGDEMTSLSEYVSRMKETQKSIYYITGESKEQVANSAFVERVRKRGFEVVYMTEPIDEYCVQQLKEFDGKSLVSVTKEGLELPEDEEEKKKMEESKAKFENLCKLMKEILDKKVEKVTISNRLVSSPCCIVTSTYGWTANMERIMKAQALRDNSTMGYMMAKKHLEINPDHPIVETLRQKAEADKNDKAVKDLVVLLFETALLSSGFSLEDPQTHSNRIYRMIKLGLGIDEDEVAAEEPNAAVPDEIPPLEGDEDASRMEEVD

The term IC50 denotes the concentration that inhibits the measured activity by half. Compound `COc1cc2c(cc1OC)C(C(=O)c1ccc3c(c1)C=CC(C)(C)O3)CCO2` (racemic) had a 50% inhibitory concentration (IC50) in [1] of 3.8 µM.
Same read-out and setting: the result for `COc1cc2c(cc1OC)[C@@H]1C(=O)c3ccc(OCc4ccccc4)c(CC=C(C)C)c3O[C@@H]1CO2` reads above 500 µM.
Turning to `CCO[C@@H]1c2ccc3c(c2O[C@@H]2COc4cc(OC)c(OC)cc4[C@H]12)C=CC(C)(C)O3`, in series [1], the IC50 was 9.8 µM.
On to `COc1ccc([C@H](C)C(=O)c2ccc3c(c2OC)C=CC(C)(C)O3)cc1OC`, for which the Activity result in the series filed under Danio rerio [2] was “Non-toxic”; in the series filed under Danio rerio [4] it was “Non-toxic”; in the series listed under Danio rerio [5], “Non-toxic”; in the series listed under Danio rerio [6], “Toxic”; in the series listed under Danio rerio [10], “Dose-dependent effect”. Further, the result in the series filed under Danio rerio [3] was Active. In [7], the inhibition entry was “inactive”. Further, the inhibition result in series [8] and in series [9] was “Active” in each case. This compound also returned a half-maximal inhibitory concentration (IC50) in [1] of 0.49 µM.
Turning to `COc1cc2c(cc1OC)[C@@H]1C(=O)c3ccc4c(c3O[C@@H]1CO2)C(O)C(O)C(C)(C)O4` (some centres undefined), the concentration for half-maximal inhibition (IC50) in [1] was above 500 µM.
On the same count and under the same terms, then `C=CCOc1ccc2c(c1CC=C(C)C)O[C@@H]1COc3cc(OC)c(OC)cc3[C@@H]1C2=O`, with above 500 µM.
Same read-out and setting: the result for `COc1cc2c(cc1O)[C@@H]1C(=O)c3ccc4c(c3O[C@@H]1CO2)C=CC(C)(C)O4` reads 0.97 µM.
Take `COc1cc2c(cc1OC)[C@@H]1[C@H](O)c3ccc4c(c3O[C@@H]1CO2)C=CC(C)(C)O4`: in the series listed under Danio rerio [11], the result was inactive. Further, the inhibition entry in series [9] was “Active”. Besides, the IC50 in series [1] was determined as 0.01 µM.
With `COc1cc2c(cc1OC)[C@@H]1/C(=N/O)c3ccc4c(c3O[C@@H]1CO2)C=CC(C)(C)O4`, the half-inhibitory concentration (IC50) in series [1] amounted to 0.3 µM.
Still for that read-out and setting: the result for `COc1ccc(C2COc3c(ccc4c3C=CC(C)(C)O4)C2=O)cc1OC` (racemic) reads 4.5 µM.
On to `COc1cc2c(cc1OC)[C@@H]1[C@H](OCc3ccccc3)c3ccc4c(c3O[C@@H]1CO2)C=CC(C)(C)O4`, for which, in series [1], the concentration for half-maximal inhibition (IC50) is above 500 µM.
As to `COc1cc2c(cc1OC)[C@@H]1C(=O)c3ccc4c(c3O[C@@H]1CO2)C=CC(C)(C)O4` [DEGUELIN], the Activity entry in the series listed under Danio rerio [12] was “Dose-dependent effect”; in the series listed under Danio rerio [14], “Toxic”. Further, the outcome in the series listed under Danio rerio [13] was inactive. In [1], this compound returned a half-inhibitory concentration (IC50) of 0.11 µM.
As for `COc1cc2c(cc1OC)[C@@H]1[C@H](OC(N)=O)c3ccc4c(c3O[C@@H]1CO2)C=CC(C)(C)O4`, the result in the series listed under Danio rerio [11] was inactive. For the same compound, the inhibition result in series [9] is “Active”. The IC50 in series [1] worked out at 0.11 µM.
On to `COc1ccc(CC(=O)c2ccc3c(c2OC)C=CC(C)(C)O3)cc1OC`, for which the Activity entry in the series listed under Danio rerio [2] was “Non-toxic”; in the series listed under Danio rerio [15], “Dose-dependent effect”; in the series filed under Danio rerio [4], “Non-toxic”; in the series listed under Danio rerio [5], “Non-toxic”; in the series listed under Danio rerio [6], “Toxic”; in the series listed under Danio rerio [10] it was “Dose-dependent effect”. Besides, the inhibition entry in [7] was “inactive”. The inhibition entry in [8] and in [9] was “Active” each time. Also, the IC50 in [1] amounted to 0.14 µM.
For `COc1cc2c(cc1O)OC[C@H]1Oc3c(ccc4c3C=CC(C)(C)O4)C(=O)[C@@H]21`, the IC50 in [1] is 0.87 µM.
In the case of `COc1cc2c(cc1OC)[C@@H]1C(=O)c3ccc4c(c3O[C@@H]1CO2)CCC(C)(C)O4`, in [1], half-maximal inhibition (IC50) was put at 0.14 µM.
The same measure, in the same setting: the result for `COc1ccc(CC(=O)c2ccc3c(c2)C=CC(C)(C)O3)cc1OC` reads 1 µM.
Same read-out and setting: then `COc1cc2c(cc1OC)[C@@H]1C(=O)c3ccc(OC(C)=O)c(CC=C(C)C)c3O[C@@H]1CO2`, with above 500 µM; and `COc1ccc(C(C)C(=O)c2ccc3c(c2OC)C=CC(C)(C)O3)cc1OC` (racemic), with 0.73 µM; and `CC1(C)C=Cc2c(ccc3c2O[C@@H]2COc4cc(O)c(O)cc4[C@@H]2C3=O)O1`, with 10.1 µM.
The same measure, in the same setting: then `CCCO[C@@H]1c2ccc3c(c2O[C@@H]2COc4cc(OC)c(OC)cc4[C@H]12)C=CC(C)(C)O3`, with 10.5 µM.
As for `COc1ccc(C2(C(=O)c3ccc4c(c3OC)C=CC(C)(C)O4)CC2)cc1OC`, the IC50 in series [1] amounted to 102 µM. Against the preceding compound, the IC50 is about 9.7-fold higher.
The same measure, in the same setting: then `COc1cc2c(cc1OC)[C@@H]1C(=O)c3ccc(OC)c(CC=C(C)C)c3O[C@@H]1CO2` [ROTENONIC ACID, METHYL ETHER], with 5.2 µM; and `CO/N=C1\c2ccc3c(c2O[C@@H]2COc4cc(OC)c(OC)cc4[C@H]12)C=CC(C)(C)O3`, with 4.3 µM.
Still for that read-out and setting: the result for `COc1cc2c(cc1OC)[C@@H]1C(=O)c3ccc(O)c(CC=C(C)C)c3O[C@@H]1CO2` [ROTENONIC ACID] reads 9.8 µM; that for `COc1cc2c(cc1OC)C1=Cc3ccc4c(c3O[C@@H]1CO2)C=CC(C)(C)O4`, above 500 µM; that for `COc1cc2c(cc1OC)[C@@H]1Cc3ccc4c(c3O[C@@H]1CO2)C=CC(C)(C)O4`, 4.2 µM.
Still for that read-out and setting: then `COc1cc2c(cc1OC)[C@@H]1[C@H](OC)c3ccc4c(c3O[C@@H]1CO2)C=CC(C)(C)O4`, with 4.1 µM; and `COc1cc2c(cc1OC)[C@@H]1/C(=N/OCc3ccccc3)c3ccc4c(c3O[C@@H]1CO2)C=CC(C)(C)O4`, with above 500 µM.
As to `COc1ccc(C(C)(C)C(=O)c2ccc3c(c2OC)C=CC(C)(C)O3)cc1OC`, it took 3.2 µM to reach half-maximal inhibition in series [1] (IC50).
The same measure, in the same setting: then `COc1cc2c(cc1OC)-c1c(oc3c4c(ccc3c1=O)OC(C)(C)C=C4)CO2` [DEHYDRODEGUELIN], with above 500 µM; and `COc1cc2c(cc1OC)[C@@H]1[C@H](OC(C)=O)c3ccc4c(c3O[C@@H]1CO2)C=CC(C)(C)O4`, with 0.68 µM.
For the compound `COc1ccc([C@@H](C)C(=O)c2ccc3c(c2OC)C=CC(C)(C)O3)cc1OC`, the Activity result in the series listed under Danio rerio [2] was “Non-toxic”; in the series listed under Danio rerio [4], “Non-toxic”; in the series listed under Danio rerio [5] it was “Non-toxic”; in the series filed under Danio rerio [6], “Toxic”; in the series listed under Danio rerio [10] it was “Dose-dependent effect”. In addition, the inhibition result in series [9] was “Active”. Further, the IC50 in series [1] stood at 1.3 µM.
